# Source: ChEMBL document CHEMBL1126155, “Renin inhibitory pentols showing improved enteral bioavailability” (J Med Chem, 1992)
# Experiments:
# [1] = biological target: T1, Renin (Homo sapiens, UniProt P00797); assay: Concentration required for 50% inhibition of human plasma renin; type: cell-free
# T1 sequence (P00797 whole entry): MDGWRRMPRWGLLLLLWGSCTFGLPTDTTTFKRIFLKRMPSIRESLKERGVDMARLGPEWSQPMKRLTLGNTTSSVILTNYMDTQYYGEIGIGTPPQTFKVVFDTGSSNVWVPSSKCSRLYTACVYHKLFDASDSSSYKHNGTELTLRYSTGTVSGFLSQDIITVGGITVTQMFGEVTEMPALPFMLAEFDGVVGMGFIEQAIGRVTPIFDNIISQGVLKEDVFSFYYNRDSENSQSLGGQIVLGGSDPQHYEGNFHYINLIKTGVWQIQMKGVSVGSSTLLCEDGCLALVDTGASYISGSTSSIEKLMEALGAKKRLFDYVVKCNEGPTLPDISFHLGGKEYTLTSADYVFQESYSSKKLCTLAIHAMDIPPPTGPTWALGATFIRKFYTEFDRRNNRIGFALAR
# Summary of the method: (§1)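 Plasma renin from dog, human, rat, rhesus monkey or sheep plasma; assayed by a previously described plasma method, modified to be buffered at pH 7.4; IC50 in M.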
# [2] = biological target: T1, Renin; assay: Concentration required for 50% inhibition of human kidney renin
# [3] = biological target: Pepsin A (Homo sapiens, UniProt P0DJD9); assay: Inhibition of pepsin
# Summary of the method: (§2)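 Pepsin and cathepsin D inhibition measured by an earlier-described method; inhibitor tested at concentrations up to 10^-4 M.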
# [4] = biological target: Cathepsin D (Homo sapiens, UniProt P07339); assay: Concentration required for 50% inhibition of cathepsin D; summary of the method: as §2
# [5] = biological target: T2, Renin (Rattus norvegicus, UniProt P08424); assay: Concentration required for 50% inhibition of rat plasma renin; type: cell-free; summary of the method: as §1
# T2 sequence (P08424 whole entry): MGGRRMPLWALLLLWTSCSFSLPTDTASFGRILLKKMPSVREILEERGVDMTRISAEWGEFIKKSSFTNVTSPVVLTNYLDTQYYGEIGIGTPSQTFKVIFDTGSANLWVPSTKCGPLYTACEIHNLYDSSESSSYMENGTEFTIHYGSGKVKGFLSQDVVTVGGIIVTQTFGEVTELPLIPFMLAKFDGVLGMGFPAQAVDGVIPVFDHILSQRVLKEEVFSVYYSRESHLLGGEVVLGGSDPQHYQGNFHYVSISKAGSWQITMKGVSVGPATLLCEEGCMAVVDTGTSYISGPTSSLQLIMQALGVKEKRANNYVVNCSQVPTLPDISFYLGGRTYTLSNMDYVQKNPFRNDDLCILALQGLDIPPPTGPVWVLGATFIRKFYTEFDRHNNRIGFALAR
# [6] = biological target: Renin (Ovis aries); assay: Concentration required for 50% inhibition of sheep plasma renin
# [7] = biological target: Renin (Macaca mulatta); assay: Concentration required for 50% inhibition of rhesus monkey plasma renin
# [8] = biological target: Renin (Canis familiaris); assay: Concentration required for 50% inhibition of dog plasma renin
# Chain of Pepsin A (P0DJD9 whole entry): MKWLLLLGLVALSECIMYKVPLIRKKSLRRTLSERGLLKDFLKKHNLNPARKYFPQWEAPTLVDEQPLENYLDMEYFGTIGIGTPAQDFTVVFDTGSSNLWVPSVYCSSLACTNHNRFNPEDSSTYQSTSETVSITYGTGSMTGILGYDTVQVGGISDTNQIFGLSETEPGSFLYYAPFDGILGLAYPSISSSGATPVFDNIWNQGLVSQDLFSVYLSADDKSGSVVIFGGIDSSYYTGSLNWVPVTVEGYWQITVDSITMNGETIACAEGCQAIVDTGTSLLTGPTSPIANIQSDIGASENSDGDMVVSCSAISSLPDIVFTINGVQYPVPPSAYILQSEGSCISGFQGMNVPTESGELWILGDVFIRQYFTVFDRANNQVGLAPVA
# Chain of Cathepsin D (P07339 65-162 limits assumed): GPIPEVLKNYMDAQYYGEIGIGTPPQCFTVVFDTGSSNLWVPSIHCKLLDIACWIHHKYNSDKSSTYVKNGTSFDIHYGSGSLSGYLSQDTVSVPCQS
# Chain of Cathepsin D (P07339 169-412 limits assumed): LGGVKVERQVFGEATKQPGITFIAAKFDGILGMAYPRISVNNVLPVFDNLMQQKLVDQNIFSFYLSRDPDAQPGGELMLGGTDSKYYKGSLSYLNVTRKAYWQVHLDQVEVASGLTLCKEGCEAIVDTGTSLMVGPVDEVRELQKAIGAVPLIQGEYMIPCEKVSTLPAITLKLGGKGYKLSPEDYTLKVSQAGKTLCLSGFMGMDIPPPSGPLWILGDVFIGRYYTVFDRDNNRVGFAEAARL
IC50 [1] [nM],IC50 [2] [nM],IC50 [3] [nM],IC50 [4] [nM],IC50 [5] [nM],IC50 [6] [nM],IC50 [7] [nM],IC50 [8] [nM],Structure (SMILES)
1.5,2.4,,,,,,,CN(CCN(C)C(=O)N1CCOCC1)C(=O)O[C@@H](Cc1ccccc1)C(=O)NC(Cc1cnc[nH]1)C(=O)N[C@@H](CC1CCCCC1)[C@@H](O)[C@@H](O)[C@H](O)[C@H](O)CO (stereo partly specified)
110,50,,,,,,,CCC[C@H](NC(=O)[C@H](Cc1ccccc1)NC(=O)[C@@H](N)[C@@H](C)CC)C(=O)N[C@@H](CC1CCCCC1)[C@@H](O)[C@@H](O)[C@H](O)[C@H](O)CO
420,120,,,,,,,CCC[C@H](NC(=O)[C@H](Cc1ccccc1)NC(=O)[C@@H](N)[C@@H](C)CC)C(=O)N[C@@H](CC1CCCCC1)[C@@H](O)[C@@H](O)[C@H](O)[C@@H](O)CO
4.5,4.4,> 100000,> 100000,8000,100,11,110,CC(C)(C)S(=O)(=O)CC(Cc1ccccc1)C(=O)NC(Cc1c[nH]cn1)C(=O)N[C@@H](CC1CCCCC1)[C@@H](O)[C@@H](O)[C@H](O)[C@H](O)CO (stereo partly specified)
22,12,,,,,,,N[C@H]1CC[C@@H](C(=O)N[C@@H](Cc2ccccc2)C(=O)NC(Cc2c[nH]cn2)C(=O)N[C@@H](CC2CCCCC2)[C@@H](O)[C@@H](O)[C@H](O)[C@H](O)CO)CC1 (stereo partly specified)
